ABHD5-PLIN5 inh: ABHD5-PLIN5 interaction inhibitors, primary screen, cell lysate, split luciferase complementation, luminescence; Perilipin-5 (Homo sapiens) + 1-acylglycerol-3-phosphate O-acyltransferase ABHD5 (Homo …; Split G. princeps luciferase complementation, 4 h; inhibition, % at 4 µM; 0.78% of 360,000 active;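 active means inhibition above the mean inhibition across every tested compound plus 3 SD, cut at about 22% in these data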
PfGluPho inh: PfG6PD enzyme inhibitors, primary screen, biochemical, fluorescence intensity, uHTS; glucose-6-phosphate dehydrogenase-6-phosphogluconolactonase (Plasmodium falciparum 3D7); PfGluPho enzyme, NADPH resazurin-diaphorase fluorescence; inhibition, % at 20 µM; 0.78% of 350,000 active; AID 504690, 2011;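 active means inhibition reaching at least a set limit at 20 µM in the primary screen, cut at about 59% in these data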
HKDC1 inhibitor: HKDC1 hexokinase inhibitors, primary screen, biochemical, fluorescence, uHTS; Q2TB90; recombinant HKDC1, G6PDH/diaphorase resazurin coupled fluorescence; inhibition, % at 20 µM; 0.16% of 340,000 active; AID 493160, 2011;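 active means inhibition above about 35% when tested at 20 µM, limit read from the data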
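Test system: Recombinant HKDC1 (HK5) hexokinase enzyme, produced in-house | Input: HKDC1 at 5 µg/mL | Buffer or medium: Tris pH 8.0 buffer with MgCl2, Tween-20, BSA, BME | Schedule: 90 min reaction incubation at room temperature, dark | Technique: Resazurin-to-resorufin fluorescence via G6PDH and diaphorase coupling, 525/613 nm | Controls: DMSO wells with and without enzyme mix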
Exocytosis inh: LAMP-1 surface exposure blockers, TALL-104 cells – cell-based, flow cytometry, MLPCN library, primary screen; TALL-104 LAMP-1 surface exposure; cells stimulated with thapsigargin and PMA; inhibition, % at 10 µM; 0.66% of 360,000 active;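 active means inhibition above about 55%, limit read from the data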
HKDC1 act conf2: HKDC1 hexokinase activators, confirmation, biochemical, single concentration; inhibition, % at 20 µM; AID 504708, 2011; recombinant HKDC1, G6PDH/diaphorase resazurin fluorescence; hits give low values; shares compounds with HKDC1 inhibitor; 14% of 740 active;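 active means inhibition at or below a set negative limit, negative inhibition meaning the enzyme was activated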
Large screens that a line does not name were inactive (follow-up assays come after a bar, where shown). In the library only some 2.2% were active in any assay of this set; here they are far more common.

CCCCN(CCCC)C(=S)N/N=C/c1c(C)[nH]n(-c2ccccc2)c1=O	none | HKDC1 act conf2 -65
Cn1cnnc1SC1c2cccc3cccc(c23)C1NS(=O)(=O)c1ccccc1 (configuration not stated)	none | HKDC1 act conf2 -64
Cc1cc(C(=O)CCl)c(C)n1CCc1ccc(Cl)cc1	HKDC1 inhibitor 39.1 | HKDC1 act conf2 inactive
CCc1ccc2c(c1)C(NC(C)=O)C(=O)N2CCN1CCOCC1 (configuration not stated)	HKDC1 inhibitor 80 | HKDC1 act conf2 inactive
CC[C@@H](C)[C@@H]1CN([C@@H](CN2CCC[C@H]2CN2C(N)=NC[C@H]2C(C)C)C(C)C)C(=N)N1CCc1ccc(Cl)c(Cl)c1	none
CC(=O)c1ccc(CC2SC(N)=NC2=O)cc1 (configuration not stated)	none
C=CCn1c(SCC(=O)Nc2sc3c(c2C#N)CCC(C)C3)nc2cc(C(=O)O)ccc2c1=O (configuration not stated)	HKDC1 inhibitor 39.0 | HKDC1 act conf2 inactive
C=CCc1cc(/C=C2/NC(=O)N(CC(=O)OC)C2=O)cc(OC)c1O	none
CCn1c(=O)n(CC)c2cc(N3CCCC3)c(NC(=O)c3ccccc3OC)cc21	none | HKDC1 act conf2 inactive
Cc1ccc(C(=O)Nc2ccc3c(c2)C(=O)N(C)C3=O)c(C)c1	none
Cc1ccnc(NC(=O)C(C)n2cc([N+](=O)[O-])cn2)c1 (configuration not stated)	none
Cc1cc(C)c2nc3sc(=Cc4ccc(-c5ccccc5C(=O)O)o4)c(=O)n3c2c1	none (no result: PfGluPho inh, HKDC1 inhibitor)
COc1ccc(N2CCN(C(=O)CSc3nnc4c(C)cc5c(C)cc(C)cc5n34)CC2)cc1	HKDC1 inhibitor 42.9 | HKDC1 act conf2 inactive
O=C1C=C(Nc2ccc(F)cc2)c2ccccc2C1=O	HKDC1 inhibitor 42.4 | HKDC1 act conf2 inactive
COc1ccc(S(=O)(=O)N(C)C)cc1NC(=O)Cc1c[nH]c2ccccc12	none
CCOC(=O)c1sc2nc(C)nc(SC(C)C(=O)NC3CC3)c2c1C (configuration not stated)	none
CCCCOC(=O)c1ccc(NC(=O)COC(=O)CSc2nc(C)cc(C)n2)cc1	none
O=C(CCNS(=O)(=O)c1ccc(Br)cc1)NNC(=O)C1COc2ccccc2O1 (configuration not stated)	none
COc1ccccc1CNC(=O)COC(=O)COc1ccccc1Cc1ccccc1	none
CC(=O)N1CCN(C2c3cccc4cccc(c34)C2NS(=O)(=O)c2ccccc2)CC1 (configuration not stated)	none | HKDC1 act conf2 -45
Cc1ccccc1-c1cnc(C(O)c2ccc(Cl)cc2C)[nH]1 (configuration not stated)	none (no result: PfGluPho inh, HKDC1 inhibitor)
O=C(O)C(Cc1ccccc1)N1C(=O)/C(=C/C=C/c2ccco2)SC1=S (configuration not stated)	HKDC1 inhibitor 37 | HKDC1 act conf2 inactive
Cc1ccc2cc(C=C(C#N)C#N)c(N3CCCCC3)nc2c1	HKDC1 inhibitor 41 | HKDC1 act conf2 inactive
Cc1cc(C)c2cc(C)c3nnc(SCC(=O)NCc4ccc5c(c4)OCO5)n3c2c1	none | HKDC1 act conf2 inactive
COC(=O)[C@]12CCCCC=C1N(Cc1ccc3c(c1)OCO3)C(=O)[C@H](CC(=O)N1CCN(C(=O)C3CC3)CC1)C2	none (no result: PfGluPho inh, HKDC1 inhibitor)
COCCN(CC(=O)Nc1cc(Cl)ccc1-n1cncn1)Cc1nc2ccccc2c(=O)[nH]1	none
N=C1/C(=C/c2coc3ccccc3c2=O)C(=O)N=C2SC(c3ccco3)=NN12	HKDC1 inhibitor 37.9 | HKDC1 act conf2 inactive
CC1(CCc2ccccc2)NC(=O)N(CC(=O)Nc2ccc(OC(F)F)cc2)C1=O (configuration not stated)	none
COP(=O)(OC)c1ccc(NCc2cc(O)ccc2O)cc1	HKDC1 inhibitor 42.7 | HKDC1 act conf2 inactive
O=C1NN(c2cccc(Br)c2)C(=O)/C1=C/c1ccc(-c2cc([N+](=O)[O-])ccc2O)o1	HKDC1 inhibitor 62 | HKDC1 act conf2 inactive
CC1CCCN(C(=O)COC(=O)c2cc([N+](=O)[O-])ccc2N2CCOCC2)C1 (configuration not stated)	HKDC1 inhibitor 41.3 | HKDC1 act conf2 inactive
Cc1[nH]n(-c2ccccc2)c(=O)c1/C=N/Nc1nncc(-c2ccccc2)n1	none | HKDC1 act conf2 -61
O=S(=O)(c1ccc(Nc2ccc(-c3ccc4c(c3)OCCO4)nn2)cc1)N1CCCC1	none

Compound activity from PubChem BioAssay.
